Data reported in ChEMBL document CHEMBL4689842, “EUbOPEN Chemogenomics Library wave 1” (2021).

System: U2OS
Assay: Multiplex assay against U2OS
Format: toxicity, cell-based
Conditions: human
Outline: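 Four dyes were applied at seeding to live cells: Hoechst33342, BioTracker Green Microtubule Cytoskeleton Dye, MitoTracker Red and Annexin V Alexa Fluor 680. Imaging after compound addition used a CQ1 microscope at 37°C and 5% CO2. CellPathfinder machine-learning gating then sorted cells into Hoechst high-intensity objects or normal cells, normal cells into healthy, pyknosed or fragmented nuclei, and pyknosed cells into mitotic or apoptotic, with tubulin, mitochondrial-mass and membrane-permeability phenotypes given as per cents of healthy-nucleus cells.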

[1] = 12 h, 1 µM, compound concentration 1 uM, replicate 1
[2] = 12 h, 1 µM, compound concentration 1 uM, replicate 2
[3] = 12 h, 10 µM, compound concentration 10 uM, replicate 1
[4] = 12 h, 10 µM, compound concentration 10 uM, replicate 2
[5] = 24 h, 1 µM, compound concentration 1 uM, replicate 1
[6] = 24 h, 1 µM, compound concentration 1 uM, replicate 2
[7] = 24 h, 10 µM, compound concentration 10 uM, replicate 1
[8] = 24 h, 10 µM, compound concentration 10 uM, replicate 2
[9] = 48 h, 1 µM, compound concentration 1 uM, replicate 1
[10] = 48 h, 1 µM, compound concentration 1 uM, replicate 2
[11] = 48 h, 10 µM, compound concentration 10 uM, replicate 1
[12] = 48 h, 10 µM, compound concentration 10 uM, replicate 2

## CNc1cc(Oc2cc(C(=O)Nc3cc(N4CCN(C)CC4)cc(C(F)(F)F)c3)ccc2C)ncn1
[1]
  Population Apoptotic (%): 32%
  Population Healthy Nuclei (%): 59%
  Population Hoechst High Intensity Objects (%): 11%
  Population Membrane Permeable-Phenotype (%): 4%
  Population Mitochondria Different-Phenotype (%): 68%
  Population Mitotic Cells (%): 67%
  Population Normal (%): 88%
  Population Pyknosed Nuclei (%): 30%
  Population Tubulin-Different-Phenotype (%): 60%
  Total Cell Count: 176
[2]
  Population Apoptotic (%): 54%
  Population Fragmented Nuclei (%): 10%
  Population Healthy Nuclei (%): 73%
  Population Hoechst High Intensity Objects (%): 2%
  Population Membrane Permeable-Phenotype (%): 10%
  Population Mitochondria Different-Phenotype (%): 60%
  Population Mitotic Cells (%): 45%
  Population Normal (%): 97%
  Population Pyknosed Nuclei (%): 16%
  Population Tubulin-Different-Phenotype (%): 52%
  Total Cell Count: 56
[3]
  Population Apoptotic (%): 90%
  Population Fragmented Nuclei (%): 40%
  Population Healthy Nuclei (%): 10%
  Population Hoechst High Intensity Objects (%): 6%
  Population Membrane Permeable-Phenotype (%): 100%
  Population Mitochondria Different-Phenotype (%): 100%
  Population Mitotic Cells (%): 9%
  Population Normal (%): 93%
  Population Pyknosed Nuclei (%): 48%
  Population Tubulin-Different-Phenotype (%): 100%
  Total Cell Count: 116
[4]
  Population Apoptotic (%): 73%
  Population Fragmented Nuclei (%): 24%
  Population Healthy Nuclei (%): 13%
  Population Hoechst High Intensity Objects (%): 33%
  Population Membrane Permeable-Phenotype (%): 58%
  Population Mitochondria Different-Phenotype (%): 66%
  Population Mitotic Cells (%): 26%
  Population Normal (%): 66%
  Population Pyknosed Nuclei (%): 61%
  Population Tubulin-Different-Phenotype (%): 66%
  Total Cell Count: 70
[5]
  Population Apoptotic (%): 46%
  Population Fragmented Nuclei (%): 11%
  Population Healthy Nuclei (%): 64%
  Population Hoechst High Intensity Objects (%): 9%
  Population Membrane Permeable-Phenotype (%): 10%
  Population Mitochondria Different-Phenotype (%): 64%
  Population Mitotic Cells (%): 53%
  Population Normal (%): 90%
  Population Pyknosed Nuclei (%): 23%
  Population Tubulin-Different-Phenotype (%): 55%
  Total Cell Count: 174
[6]
  Population Apoptotic (%): 50%
  Population Fragmented Nuclei (%): 16%
  Population Healthy Nuclei (%): 63%
  Population Hoechst High Intensity Objects (%): 6%
  Population Membrane Permeable-Phenotype (%): 13%
  Population Mitochondria Different-Phenotype (%): 68%
  Population Mitotic Cells (%): 50%
  Population Normal (%): 93%
  Population Pyknosed Nuclei (%): 19%
  Population Tubulin-Different-Phenotype (%): 51%
  Total Cell Count: 58
[7]
  Population Apoptotic (%): 93%
  Population Fragmented Nuclei (%): 47%
  Population Healthy Nuclei (%): 3%
  Population Hoechst High Intensity Objects (%): 10%
  Population Membrane Permeable-Phenotype (%): 100%
  Population Mitochondria Different-Phenotype (%): 100%
  Population Mitotic Cells (%): 6%
  Population Normal (%): 89%
  Population Pyknosed Nuclei (%): 48%
  Population Tubulin-Different-Phenotype (%): 100%
  Total Cell Count: 120
[8]
  Population Apoptotic (%): 76%
  Population Fragmented Nuclei (%): 16%
  Population Healthy Nuclei (%): 23%
  Population Hoechst High Intensity Objects (%): 48%
  Population Membrane Permeable-Phenotype (%): 80%
  Population Mitochondria Different-Phenotype (%): 80%
  Population Mitotic Cells (%): 23%
  Population Normal (%): 51%
  Population Pyknosed Nuclei (%): 60%
  Population Tubulin-Different-Phenotype (%): 80%
  Total Cell Count: 76
[9]
  Population Apoptotic (%): 54%
  Population Fragmented Nuclei (%): 21%
  Population Healthy Nuclei (%): 60%
  Population Hoechst High Intensity Objects (%): 6%
  Population Membrane Permeable-Phenotype (%): 11%
  Population Mitochondria Different-Phenotype (%): 50%
  Population Mitotic Cells (%): 45%
  Population Normal (%): 93%
  Population Pyknosed Nuclei (%): 18%
  Population Tubulin-Different-Phenotype (%): 49%
  Total Cell Count: 163
[10]
  Population Apoptotic (%): 50%
  Population Fragmented Nuclei (%): 14%
  Population Healthy Nuclei (%): 70%
  Population Hoechst High Intensity Objects (%): 4%
  Population Membrane Permeable-Phenotype (%): 24%
  Population Mitochondria Different-Phenotype (%): 54%
  Population Mitotic Cells (%): 50%
  Population Normal (%): 95%
  Population Pyknosed Nuclei (%): 14%
  Population Tubulin-Different-Phenotype (%): 50%
  Total Cell Count: 51
[11]
  Population Apoptotic (%): 96%
  Population Fragmented Nuclei (%): 52%
  Population Healthy Nuclei (%): 2%
  Population Hoechst High Intensity Objects (%): 20%
  Population Membrane Permeable-Phenotype (%): 100%
  Population Mitochondria Different-Phenotype (%): 100%
  Population Mitotic Cells (%): 3%
  Population Normal (%): 80%
  Population Pyknosed Nuclei (%): 45%
  Population Tubulin-Different-Phenotype (%): 100%
  Total Cell Count: 142
[12]
  Population Apoptotic (%): 47%
  Population Fragmented Nuclei (%): 22%
  Population Healthy Nuclei (%): 45%
  Population Hoechst High Intensity Objects (%): 50%
  Population Membrane Permeable-Phenotype (%): 89%
  Population Mitochondria Different-Phenotype (%): 89%
  Population Mitotic Cells (%): 52%
  Population Normal (%): 50%
  Population Pyknosed Nuclei (%): 31%
  Population Tubulin-Different-Phenotype (%): 89%
  Total Cell Count: 85
